Columns and labels:
Beta-secretase 1 [1] = target: T1, Beta-secretase 1 (Homo sapiens, UniProt P56817); experiment: Inhibition of BACE1 expressing APP Swedish mutant using rhodamine-labeled EVNLDAEFK-quencher as substrate after 60 mins by FRET analysis
Beta-secretase 2 [2] = target: T2, Beta-secretase 2 (Homo sapiens, UniProt Q9Y5Z0); experiment: Inhibition of BACE2 expressing APP Swedish mutant using rhodamine-labeled EVNLDAEFK-quencher as substrate after 60 mins by FRET analysis
Beta-secretase 1 [3] = target: T1, Beta-secretase 1; experiment: Inhibition of BACE1 expressing APP Swedish mutant using rhodamine-labeled EVNLDAEFK-quencher as substrate after 60 mins by Michaelis-Menten equation
Method in brief: (§1)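 Same FRET set-up (750 nM peptide substrate, KM 20 μM, 1 U/mL enzyme, pH 4.5 acetate, 60 min, 25 °C). Apparent KI derived from steady-state rates with and without inhibitor (vI, v0), then converted to absolute KI by correcting for substrate concentration and KM.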

Beta-secretase 2 [4] = target: T2, Beta-secretase 2; experiment: Inhibition of BACE2 expressing APP Swedish mutant using rhodamine-labeled EVNLDAEFK-quencher as substrate after 60 mins by Michaelis-Menten equation; method in brief: as §1
Beta-secretase 1 [5] = target: T1, Beta-secretase 1; experiment: Inhibition of BACE1 in human H4 cells expressing APP Swedish K595N and M596L double mutant assessed as inhibition of amyloid beta (1 to 40) production after 24 hrs by whole cell assay; type: cell-based; settings: pooled result: one value given for 2 cell lines, strains, targets or settings
Method in brief: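 H4 neuroglioma cells carrying human APP K595N/M596L, seeded at 2 × 10⁵ cells/well and grown 24 h, then given increasing compound concentrations overnight (1% DMSO negative control). Medium Aβ40 or Aβ42 measured by sandwich immunoassay: biotinylated 4G8 plus C-terminal-specific rabbit antibodies, electrochemiluminescence read-out. Viability checked by MTT (0.5 mg/mL, 3 h, 570 nm). EC50 as mean of ≥3 experiments ± SD.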

[6] = Aqueous solubility of the compound; type: physicochemical; settings: water
Method in brief: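 Solubility estimated by HPLC. Salt sonicated 48 h in water, filtered through 0.45 μm, injected after a five-point calibration (1.44–18.0 mg/mL standards in acetonitrile/methanol 50:50 v/v; least-squares linear fit; triplicate injections). Reversed-phase C18 column, UV detection at 280 nm. Solubility taken where recovery began to fall with rising concentration.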

[7] = Selectivity ratio of IC50 for BACE2 to IC50 for BACE1

T2 sequence (Q9Y5Z0 63-518 limits assumed, stated change not applied): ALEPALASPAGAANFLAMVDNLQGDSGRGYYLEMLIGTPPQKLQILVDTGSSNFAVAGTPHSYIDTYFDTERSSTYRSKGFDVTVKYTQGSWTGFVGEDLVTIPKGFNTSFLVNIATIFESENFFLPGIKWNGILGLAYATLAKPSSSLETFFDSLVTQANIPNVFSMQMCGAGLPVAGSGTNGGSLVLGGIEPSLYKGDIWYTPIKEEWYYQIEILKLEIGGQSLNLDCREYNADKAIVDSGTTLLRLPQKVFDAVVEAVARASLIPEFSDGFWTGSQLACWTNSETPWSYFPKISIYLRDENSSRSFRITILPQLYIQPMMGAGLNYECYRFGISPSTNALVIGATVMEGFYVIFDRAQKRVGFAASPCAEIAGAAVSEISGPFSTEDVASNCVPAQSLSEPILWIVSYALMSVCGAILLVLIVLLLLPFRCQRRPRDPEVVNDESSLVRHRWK
T1 sequence (P56817 whole entry): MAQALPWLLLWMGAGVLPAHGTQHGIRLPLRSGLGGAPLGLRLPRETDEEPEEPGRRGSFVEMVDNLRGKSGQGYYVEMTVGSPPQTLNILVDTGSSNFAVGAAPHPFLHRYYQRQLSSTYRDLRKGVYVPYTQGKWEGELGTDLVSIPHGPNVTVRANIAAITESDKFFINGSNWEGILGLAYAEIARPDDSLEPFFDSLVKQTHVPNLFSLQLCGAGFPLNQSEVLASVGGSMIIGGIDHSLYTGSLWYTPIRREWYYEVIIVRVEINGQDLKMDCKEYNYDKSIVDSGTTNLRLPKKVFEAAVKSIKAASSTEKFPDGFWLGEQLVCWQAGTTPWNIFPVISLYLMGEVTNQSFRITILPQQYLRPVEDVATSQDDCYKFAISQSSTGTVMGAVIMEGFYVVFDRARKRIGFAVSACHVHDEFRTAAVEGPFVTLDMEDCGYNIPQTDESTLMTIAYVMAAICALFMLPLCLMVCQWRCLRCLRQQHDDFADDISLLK

Row | Structure (SMILES) | IC50 (Beta-secretase 1 [1]) | IC50 (Beta-secretase 2 [2]) | Ki (Beta-secretase 1 [3]) | Ki (Beta-secretase 2 [4]) | EC50 (Beta-secretase 1 [5]) | solubility [6] | Ratio IC50 [7]
1 | Fc1ccc2nc(-c3cccc(-c4cn5ccccc5n4)c3)[nH]c2c1 | 0.035 µM | 3.17 µM | 0.034 µM | 3.08 µM | 0.12 µM | – | –
2 | Cl.Fc1ccc2nc(-c3cccc(-c4cn5ccc(F)cc5n4)c3)[nH]c2c1 | – | – | – | – | – | 10000 µg/mL | –
3 | COc1ccc2nc(-c3cccc(-c4cn5ccccc5n4)c3)[nH]c2c1 | 0.026 µM | 3.32 µM | 0.025 µM | 3.22 µM | 0.03 µM | – | –
4 | CC(C)(C)Nc1c(-c2ccc(-c3nc4ccc(F)cc4[nH]3)cc2)nc2ccccn12 | 2.48 µM | 3.72 µM | 2.39 µM | 3.62 µM | – | – | –
5 | COc1cccc(-c2cnc(-c3cc(C(=O)N[C@@H](C)c4ccccc4)cc(N(C)S(C)(=O)=O)c3)[nH]2)c1 | – | – | – | – | – | – | 30
6 | COc1ccc2nc(-c3ccc(-c4nc5ccccn5c4NC(C)(C)C)cc3)[nH]c2c1 | 2.24 µM | 2.9 µM | 2.16 µM | 2.81 µM | 2.41 µM | – | 1.3
7 | C[C@H](NC(=O)c1cc(-c2ncc(-c3cccc(F)c3)[nH]2)cc(N(C)S(C)(=O)=O)c1)c1ccccc1 | 0.187 µM | 1.87 µM | 0.18 µM | 1.82 µM | – | – | –
8 | COc1cccc(-c2c[nH]c(-c3cc(C(=O)N[C@@H](C)c4ccccc4)cc(N(C)S(C)(=O)=O)c3)n2)c1 | 0.077 µM | 2.35 µM | 0.062 µM | 2.28 µM | 0.179 µM | – | –
9 | Fc1ccc2nc(-c3cccc(-c4cn5ccc(F)cc5n4)c3)[nH]c2c1 [listing 1 of 2 here] | 0.018 µM | 3.67 µM | 0.017 µM | 3.57 µM | 0.037 µM | – | –
10 | C[C@H](NC(=O)c1cc(-c2nc(-c3ccccc3)c[nH]2)cc(N(C)S(C)(=O)=O)c1)c1ccccc1 | 0.315 µM | 1.79 µM | 0.304 µM | 1.73 µM | 0.45 µM | – | –
11 | CC(C)(C)Nc1c(-c2cccc(-c3nc4ccccc4[nH]3)c2)nc2ccccn12 | 0.514 µM | 3.78 µM | 0.495 µM | 3.67 µM | – | – | –
12 | CC(C)(C)Nc1c(-c2cccc(-c3nc4ccc(F)cc4[nH]3)c2)nc2ccccn12 | 0.312 µM | 4.23 µM | 0.301 µM | 4.11 µM | 0.93 µM | – | –
13 | COc1ccc2nc(-c3cccc(-c4nc5ccccn5c4NC(C)(C)C)c3)[nH]c2c1 | 0.178 µM | 4.12 µM | 0.253 µM | 4 µM | 0.31 µM | – | 23
14 | C[C@H](NC(=O)c1cc(-c2nc3ccccc3[nH]2)cc(N(C)S(C)(=O)=O)c1)c1ccccc1 | 1.08 µM | 2.13 µM | 1.04 µM | 2.07 µM | – | – | –
15 | CC(C)(C)Nc1c(-c2ccc(-c3nc4ccccc4[nH]3)cc2)nc2ccccn12 | 5.51 µM | 5.68 µM | 5.31 µM | 5.51 µM | – | – | –
16 | COc1ccc2[nH]c(-c3cc(C(=O)N[C@@H](C)c4ccccc4)cc(N(C)S(C)(=O)=O)c3)nc2c1 | 0.545 µM | 2.42 µM | 0.525 µM | 2.35 µM | – | – | 5
17 | Fc1ccc2nc(-c3cccc(-c4cn5ccc(F)cc5n4)c3)[nH]c2c1 [listing 2 of 2 here] | – | – | – | – | – | – | 204
18 | c1cc(-c2cn3ccccc3n2)cc(-c2nc3ccccc3[nH]2)c1 | 0.961 µM | 3.89 µM | 0.926 µM | 3.78 µM | 1.55 µM | – | –
19 | C[C@H](NC(=O)c1cc(-c2nc3cc(F)ccc3[nH]2)cc(N(C)S(C)(=O)=O)c1)c1ccccc1 | 0.786 µM | 2.13 µM | 0.758 µM | 2.07 µM | 0.23 µM | – | 5
